CSN inh = inhibitors of human CSN-mediated cullin deneddylation; 360,000 tested, 0.38% active; inhibition, % at 12.5 µM; AID 651999; Purified CSN, SCF-Nedd8-OG deneddylation, fluorescence polarization;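 active = pattern-corrected inhibition above about 35%, with an unprinted fluorescence ratio check between 0.5 and 1.5, limit read from the data, passing the limit was not always enough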;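 note: 0% = enzyme with substrate and 100% = substrate without enzyme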
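Test system: purified human Csn5 enzyme expressed in HEK293T cells. Amount: 0.24 nM enzyme. Reagent: SCFSkp2-Nedd8OG substrate at 10 nM final. Schedule: 90 min incubation of compound, enzyme and substrate at room temperature. Detection: fluorescence polarization. Read-out: % inhibition of substrate cleavage by Csn5.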
TPT1 inhibitor = C. albicans TPT1 enzyme inhibition | recombinant caTPT1, FP RNA substrate dephosphorylation | inhibition, % at 5 µM | 300,000 tested, 0.81% active | AID 1962;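 active = inhibition above the mean of all tested compounds plus 3 SD, set per screening campaign, cut at about 24% in these data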;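 note: plate controls were DMSO alone for no effect and ferristatin control at 100 nM for full effect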
IDE act = boosts human insulin-degrading enzyme activity in HEK cells; FAbeta-B cleavage, fluorescence polarization; 0% vehicle, 100% cell-free pure enzyme wells; P14735; AID 493087; 340,000 tested, 0.073% active; activation, % at 5.96 µM;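 active = activation above the mean of all tested compounds plus 3 SD, set per screening campaign, cut at about 17% in these data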
HNF4A DNA FP = change in binding of human HNF4 alpha to DNA; P41235; HNF4a-FITC DNA binding, fluorescence polarization, 1 h; activity change, % at 10 µM; 360,000 tested, 0.3% active; AID 1224865; in the data active = activity change above about 30%, passing the limit was not always enough
Target sequence (P41235 whole entry, looked up): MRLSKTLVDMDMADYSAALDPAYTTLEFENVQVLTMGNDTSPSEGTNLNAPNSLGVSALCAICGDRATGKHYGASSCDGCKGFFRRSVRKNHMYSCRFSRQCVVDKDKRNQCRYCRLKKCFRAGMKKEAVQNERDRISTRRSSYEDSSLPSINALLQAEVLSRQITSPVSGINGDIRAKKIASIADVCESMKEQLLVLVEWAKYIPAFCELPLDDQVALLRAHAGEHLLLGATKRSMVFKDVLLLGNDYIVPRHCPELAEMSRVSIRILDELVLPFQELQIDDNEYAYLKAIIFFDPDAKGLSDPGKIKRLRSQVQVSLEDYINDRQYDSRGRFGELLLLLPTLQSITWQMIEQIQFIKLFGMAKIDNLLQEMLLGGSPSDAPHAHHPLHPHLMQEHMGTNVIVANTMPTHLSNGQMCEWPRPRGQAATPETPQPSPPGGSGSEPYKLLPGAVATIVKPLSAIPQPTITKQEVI
IDE cell inh = cellular human IDE inhibition. P14735. AID 434962. inhibition, % at 5.59 µM. 320,000 tested, 0.41% active. HEK cells, FAbetaB cleavage, fluorescence polarization;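 active = percent inhibition above the average of all tested compounds plus 3 SD, set per screening campaign, cut at about 16% in these data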;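 note: IDE supplied by intact live HEK cells; FP after avidin binding of uncleaved biotin substrate so inhibition keeps polarization high; 0% = DMSO wells and 100% = 60 µM reference IDE inhibitor Ii1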
Rpn11 inh = Rpn11 (human) deubiquitinase inhibition. O00487. human 26S proteasome, Ub4-pepOG fluorescence polarization; 20S core pre-blocked with epoxomicin. calls only at 20 µM. 360,000 tested, 0.59% active. AID 588493;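 active = inhibition at 20 µM, scaled to each plate's controls, above about 33%, limit read from the data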
Rpn11 inh conf = confirmation of human proteasome Rpn11 inhibitors. shares compounds with Rpn11 inh. purified human 26S proteasome, Ub4-pepOG fluorescence polarization; proteasome pretreated with epoxomicin. inhibition, % at 20 µM. 1,900 tested, 29% active. AID 602318
MMP-2 counter = counter-screen for RPN11 inhibitors: inhibition of human MMP-2; 1,900 tested, 4% active; AID 602330; recombinant MMP-2, FRET peptide cleavage fluorescence; inhibition, % at 20 µM; shares compounds with Rpn11 inh;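 note: human MMP-2 activated beforehand with APMA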
Thrombin FP = blocks bovine thrombin, flagging nonselective RPN11 hits. 1,900 tested, 13% active. shares compounds with Rpn11 inh. bovine thrombin cleavage of Ub4-pepOG, fluorescence polarization. AID 602333. inhibition, % at 20 µM;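 active = mean inhibition at least 40% at 20 µM, or signal 3 deviations below plate average, so some actives read negative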;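 note: plate controls were thrombin with DMSO for no effect and buffer wells lacking thrombin for full effect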
* marks the source's active call; other numbers are inactive results; i = inactive; nt = no result shown; + = active, no number. A selection: hits, their analogues and other compounds. The true share with any hit is near 1.7%. Cut-off read from the data, not from the text of the source, unless noted: active = inhibition above about 40%; inactive = the rest.

SMILES	CSN inh	TPT1 inhibitor	IDE act	HNF4A DNA FP	IDE cell inh	Rpn11 inh	Rpn11 inh conf	MMP-2 counter	Thrombin FP
CCN(CC)C(=O)CSc1nc2c(sc(=S)n2-c2ccccc2OC)c(=O)n1-c1ccccc1	5	-6	1	1	10	+	2	10	17
O=C(Nc1ccc2oc(-c3ccc(Cl)c(Cl)c3)nc2c1)c1ncn[nH]1	7	-4	0	-13	-3	+	-11	-41	-4
Cc1cc(N2C(=O)C(O)=C(C(=O)c3ccc(C)o3)C2c2cccs2)no1 (configuration not stated)	2	-1	1	-1	4	i	nt	nt	nt
O=C(N/N=C/c1cc(Br)c(O)c(Br)c1)c1cc2c(ccc3ccccc32)o1	12	nt	0	-17	nt	+	59*	-6	139*
O=C(Nc1ccc2c(c1)CCC2)c1cc(S(=O)(=O)N2CCN(c3ccccc3)CC2)ccc1Cl	6	22	-2	22	-2	+	41*	14	-50
COC(=O)c1sc(N2C(=O)C(O)=C(C(=O)c3ccc(C)o3)C2c2cccs2)nc1C (configuration not stated)	19	10	4	20	2	+	5	12	-26
NS(=O)(=O)c1ccc(NC(=O)c2cccc(N3C(=O)c4ccccc4C3=O)c2)cc1	33	-2	-4	49	0	+	82*	i	-12
O=C(CCN1C(=O)/C(=C/c2ccccc2)SC1=S)Nc1ccccn1	-5	0	0	2	-2	i	nt	nt	nt
CCN(CC)c1ccc(N2C(=O)CSC2=S)cc1	-6	-5	4	3	-5	+	-3	61*	-22
COc1ccc(OCC(=O)NNC(=O)c2cccs2)cc1	-7	-2	3	-31	-2	+	-29	-41	-22
COC(=O)c1ccc(NC(=O)Cc2ccccc2)cc1	-2	-4	-2	0	2	i	nt	nt	nt
CC(=O)c1c(N2CCN(CCO)CC2)nc(=S)n(-c2ccccc2)c1C	6	-9	-2	3	10	i	nt	nt	nt
COc1ccc(NS(=O)(=O)c2csc(C(N)=O)c2)cc1OC	-1	-1	5	-4	-4	i	nt	nt	nt
N/C(Cc1ccc([N+](=O)[O-])cc1)=N\OC(=O)c1ccc2ccccc2c1	-6	0	-1	2	8	i	nt	nt	nt
O=C(CCCN1C(=O)/C(=C/c2cccs2)SC1=S)NNC(=O)c1ccncc1	12	2	-2	3	2	+	-7	20	1
FC(F)(F)c1ccc2c(c1)n(Cc1ccccc1)c1[n+]2CCCCC1	7	9	5	11	0	+	-11	3	-21
CCC(C)N1C(=O)S/C(=C/c2ccc(N3CCOCC3)cc2C)C1=O (configuration not stated)	2	19	-2	3	4	i	nt	nt	nt
C=CCn1c(=NC(=O)c2sc3ccccc3c2Cl)sc2cc(S(N)(=O)=O)ccc21	20	0	-4	3	7	+	49*	-19	0
CN1CCN(C(c2ccc(C(F)(F)F)cc2)c2cc(Cl)c3cccnc3c2O)CC1 (configuration not stated)	nt	-2	nt	nt	-3	nt	nt	nt	nt
COc1ccc(S(=O)(=O)N2CCCC(C(=O)NCc3ccc(F)cc3)C2)cc1 (configuration not stated)	-1	-1	7	1	-3	i	nt	nt	nt
CCN1CCc2nc(NC(=O)C(c3ccccc3)c3ccccc3)sc2C1	5	19	2	6	-11	+	10	-19	-3
Cc1noc(C)c1C(=O)OCC(=O)c1c[nH]c2ccccc12	4	4	2	5	3	i	nt	nt	nt
Cc1cc(C)cc(NS(=O)(=O)c2cnc(Cl)c(Cl)c2)c1	-1	3	1	40*	-5	+	1	-15	10
CCOc1ccccc1C1N=C(c2ccc(OC)cc2)CC(c2ccccc2O)N1 (configuration not stated)	5	0	1	2	7	+	-13	-46	-4
CC1N(C)c2cc(NC(=O)c3ccco3)c(P(=O)(Nc3ccc([N+](=O)[O-])cc3)N3CCOCC3)cc2C1(C)C (configuration not stated)	11	3	4	0	-1	i	nt	nt	nt
SMILES	CSN inh	TPT1 inhibitor	IDE act	HNF4A DNA FP	IDE cell inh	Rpn11 inh	Rpn11 inh conf	MMP-2 counter	Thrombin FP
c1cc(C2CCCCC2)ccc1Oc1nc(N2CCOCC2)nc(N2CCOCC2)n1	1	-3	5	-20	-1	+	7	19	-13
COc1ccc(/C=C/C(=O)c2ccc(OC)cc2OC)c(OC)c1	-1	-1	2	1	-7	i	nt	nt	nt
Cc1nnc(-n2ncc(C#N)c2N)c2nn(-c3cccc(Cl)c3)c(C)c12	6	8	4	12	0	i	nt	nt	nt
Cc1cc(-c2cc(C(=O)O)c3ccccc3n2)c(C)s1	-3	1	2	-1	2	+	3	-13	0
CCCCn1c(/N=C/c2ccc3c(c2)OCO3)nc2ccccc21	0	-5	7	-5	-2	i	nt	nt	nt
CCC(Sc1nc(C)cc(=O)[nH]1)C(=O)Nc1sc2c(c1C#N)CCCC2 (configuration not stated)	4	2	4	-4	-4	i	nt	nt	nt
Cc1ccc(S(=O)(=O)c2c(N)n(CCC(C)C)c3nc4ccccc4nc23)cc1	29	2	-2	-1	-5	i	nt	nt	nt
Cc1ccc(OCC(=O)N2N=C(C(F)(F)F)CC2(O)C(C)(C)C)cc1C (configuration not stated)	0	-5	6	-3	14	i	nt	nt	nt
CCc1ccc(OCC(=O)NNC(=O)c2cc(S(=O)(=O)N(C)C)ccc2N2CCCC2)cc1	3	0	2	-1	0	+	56*	17	3
CCOC(=O)Cc1csc(NC(=O)c2ccc(Cl)nc2)n1	6	12	3	9	2	+	21	-33	-1
CCCCC1=CC2=CC(=O)C(C)(OC(=O)C3CCCC3)C(=O)C2=CO1 (configuration not stated)	28	23	1	20	1	+	46*	4	28
N#C/C(=C(/O)COC(=O)COc1cccc(Br)c1)c1nc2ccccc2[nH]1	2	18	0	18	4	+	37	-12	25
O=C(COc1ccc(Cl)cc1Cl)N(Cc1ccco1)C1CCS(=O)(=O)C1 (configuration not stated)	-2	-1	0	1	9	i	nt	nt	nt
CCc1ccccc1NC(=O)c1cccc(NC(=O)/C=C/c2ccco2)c1	12	1	-1	-1	5	i	nt	nt	nt

Compound activity from PubChem BioAssay.
